Source: PubChem
FLuc inh counter = firefly luciferase enzyme inhibitors, primary screen, artefact control for luciferase-based inhibitor screens, biochemical, luminescence, ATPLite | 200,000 tested, 1.5% active | 10 min | inhibition, % at 10 µM | Luciferin 4-monooxygenase (Photinus pyralis), P08659;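 active means inhibition above about 50% when tested at 10 µM, limit read from the data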
Target sequence (P08659 whole entry, looked up): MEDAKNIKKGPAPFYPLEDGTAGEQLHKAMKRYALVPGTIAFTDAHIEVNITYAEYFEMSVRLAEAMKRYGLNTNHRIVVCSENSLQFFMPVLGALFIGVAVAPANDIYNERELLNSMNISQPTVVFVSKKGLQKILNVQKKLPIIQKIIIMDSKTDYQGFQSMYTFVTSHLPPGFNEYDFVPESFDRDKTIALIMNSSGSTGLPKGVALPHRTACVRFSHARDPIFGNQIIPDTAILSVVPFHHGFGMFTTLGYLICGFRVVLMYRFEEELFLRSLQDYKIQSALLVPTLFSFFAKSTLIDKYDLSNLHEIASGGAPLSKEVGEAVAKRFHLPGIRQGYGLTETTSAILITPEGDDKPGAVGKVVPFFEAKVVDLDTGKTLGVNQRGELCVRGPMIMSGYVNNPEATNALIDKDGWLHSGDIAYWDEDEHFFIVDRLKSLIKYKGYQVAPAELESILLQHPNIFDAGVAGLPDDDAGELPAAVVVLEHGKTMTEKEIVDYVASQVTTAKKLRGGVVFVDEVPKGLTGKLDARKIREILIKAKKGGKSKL
STAT1 activator = STAT1 signaling activators, primary screen, cell-based, HTS, luciferase reporter; NIH 3T3 STAT1-luciferase reporter, IFN-gamma, luminescence; 100% = IFN-gamma alone, no compound; activation (% of control), % at 5.5 µM; 200,000 tested, 2.6% active;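 active means activation above the screen-wide mean activation plus 3 SD, cut at about 130% in these data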
APP 5'UTR act = activators of APP 5'UTR luciferase reporter, primary screen, SH-SY5Y cells; SH-SY5Y APP 5'UTR luciferase reporter, luminescence; zero percent = DMSO vehicle wells; activation, % at 2 µM; 190,000 tested, 1% active; AID 1276, 2008;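 active means activation above a set limit, based on mean plus 3 SD of controls, cut at about 140% in these data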
FLuc act counter = FLuc activators, initial screening, artefact control for FLuc-dependent activation tests, biochemical, ATPlite luminescence. Luciferin 4-monooxygenase (Photinus pyralis), P08659. ATPlite luciferase biochemical, 10 min; 0 = ATP-free wells, 1 = DMSO control. activation factor at 10 µM. 200,000 tested, under 10 active. AID 1027, 2008;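 active means luciferase activation factor, scaled between plate controls, of at least 2 with compound at 10 µM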
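Assay system: Luciferase/luciferin reagent mix; Medium: PBS as buffer for the ATP substrate; Dosing: test compounds dosed from 2 mM stocks in 100% DMSO; Times: 10 min, room temperature; Signal: luminescence from luciferase reaction; Read-out: luciferase activation; Controls: No-ATP low control, compound-free enzyme-plus-ATP high control.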
Pf gametocyte = late stage P. falciparum gametocyte viability inhibitors, primary screen, ATP luminescence, HTS. P. falciparum stage V gametocytes, 24 h. 150,000 tested, 0.065% active. AID 743093, 2013. inhibition, % at 10.9 µM;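 active means inhibition above the mean plus 3 SD of compounds within the control limits, set per campaign, cut at about 38% in these data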
NF-kB expr up = activators of NF-kB expression in neurons, primary screen, cell-based, HTS; human neuronal cells, NF-kB reporter expression; hits give high values; fold change at 12.5 µM; 190,000 tested, 1.6% active; AID 1239, 2008; in the data active means fold change above about 3.3
Hits are given with their value; i = inactive; nt = no result given. This is a sample that favours compounds with a hit; in the whole collection about 3.5% have one here.

SMILES | FLuc inh counter | STAT1 activator | APP 5'UTR act | FLuc act counter | Pf gametocyte | NF-kB expr up
O=C(NCc1ccco1)c1ccc(Cn2cc([N+](=O)[O-])cn2)o1 | i | i | i | i | nt | i
CCOc1ccc2nc(NC(=O)c3cccnc3)sc2c1 | 60 | 132 | i | i | i | i
Cc1cccc2cc(C#N)c(SCC(=O)NCc3cccs3)nc12 | i | i | i | i | i | i
COc1ccccc1-c1cc(N)n[nH]1 | i | i | i | i | i | i
Nc1ccc(Oc2cccc(Oc3ccc(N)cc3)c2)cc1 | i | i | i | i | i | i
NC(=O)COc1ccc2oc(-c3ccccc3)cc(=O)c2c1 | 56 | i | i | i | i | i
COc1cccc(C(=O)NCCC2=CCCCC2)c1 | i | i | 153 | i | nt | i
COC(=O)c1ccc2c(C)c(C(C)(C)O)[nH]c2c1 | nt | nt | nt | nt | i | nt
CCOc1ccc(-c2n[nH]c(C(=O)NN)c2C)cc1 | i | 129 | i | i | i | i
CCCC1C(C#N)=C(N)Oc2n[nH]c(C(C)(C)C)c21 (centres undefined) | i | i | i | i | i | i
NC(=O)c1ccc2nc(NC(=O)c3ccc(N)cc3)sc2c1 | i | 142 | i | i | i | i
Cc1cc(NC(=O)c2cccc(Oc3ccccc3)c2)n[nH]1 | 71 | i | i | i | i | i
CN(C)c1ccc(C=Nc2ccc(N(C)C)cc2)cc1 | i | 144.2 | 175.3 | i | i | i
COc1cc(/C=N/NC(=O)c2csc3c2CCCC3)cc(OC)c1O | i | i | i | i | i | i
O=C(CSc1ncnc2ccccc12)c1cccs1 | 70 | i | 139 | i | i | 4.6
CCOC(=O)c1cnc2c(C)c(Cl)ccc2c1Nc1ccc(S(=O)(=O)Nc2ncccn2)cc1 | i | i | i | i | nt | i
NS(=O)(=O)c1ccc(CNC(=O)/C=C/c2c(F)cccc2Cl)cc1 | i | i | i | i | i | i
O=C(NCc1cccc(C(F)(F)F)c1)C1CC(c2ccc(C(F)(F)F)cc2)=NO1 (centres undefined) | nt | nt | nt | nt | i | nt
Cc1ccc(NC(=O)Nc2ccc3c(c2)nc(C)n3C)cc1 | 74 | 132 | i | i | i | 6.5
C=CCOc1ccc(/C=C/C(C)=N\O)cc1 | 61 | 132 | i | i | i | 4.2
COc1ccc(C2CC(=O)Nc3ccccc3S2(=O)=O)cc1OC (centres undefined) | i | i | i | i | nt | i
COC(=O)c1ccc(N/C=C/C(=O)c2ccccc2)cc1 | nt | nt | nt | nt | i | nt
COC(=O)c1[nH]c2ccc(Br)cc2c1NC(=O)CN1CCN(C2CCCCC2)CC1 | i | i | i | i | nt | 4
CCOc1ccc(NC(=O)c2ccccn2)cc1 | 96 | i | i | i | i | i
Cc1cc(/C=C2\SC(=S)NC2=O)c(C)n1-c1ccccc1 | nt | nt | nt | nt | i | nt
SMILES | FLuc inh counter | STAT1 activator | APP 5'UTR act | FLuc act counter | Pf gametocyte | NF-kB expr up
O=C(c1cc2ccccc2s1)N1CCOCC1 | nt | nt | nt | nt | i | nt
O=C(O)Cc1nc(-c2cccnc2)sc1-c1ccc(Br)cc1 | nt | nt | nt | nt | i | nt
CC(=O)Oc1ccc(C)cc1-n1nc2ccccc2n1 | i | i | i | i | i | 3.5
CC1(C)O[C@@H]2C[C@H]3[C@@H]4C[C@H](F)C5=CC(=O)CC[C@]5(C)[C@H]4[C@@H](O)C[C@]3(C)[C@]2(C(=O)CO)O1 | i | 135 | i | i | nt | i
COc1cccc2sc(N(C)c3ccccc3)nc12 | 85 | 150 | 218 | i | i | 5.8
CC1CCCC(NCC(=O)Nc2ccc(C(N)=O)cc2)C1C (centres undefined) | i | i | i | i | i | i
COc1ccc(NC(=S)NC(=O)c2ccc(Br)o2)cc1 | i | 147 | i | i | i | i
Cc1ccc(OCCSc2ncccn2)c(C)c1 | i | 136 | 168 | i | i | 5.5
CN1/C(=C\C(=O)c2cccs2)C(C)(C)c2ccccc21 | i | i | i | i | nt | i
Cc1cccc(NC(=O)c2ccc(N3CCCCC3)c([N+](=O)[O-])c2)n1 | i | 144 | 159 | i | nt | 5.2
O=C(CC1S/C(=N/N=C/c2cccs2)NC1=O)Nc1ccccc1F (centres undefined) | i | i | i | i | i | i
CCCNCc1nnc(-c2ccccc2Cl)o1 | i | i | i | i | i | i
CC1Oc2ccccc2C=C1/C=N/NC(=O)c1ccccc1 (centres undefined) | i | 133 | i | i | i | i
CCC(=O)Nc1ccc2c(c1)nc1n2CCSC1 | i | i | i | i | i | i
Cc1cccc(C)c1NS(=O)(=O)c1ccc2c(c1)C(=O)c1ccccc1C2=O | i | i | nt | i | nt | i
Nc1c(C(=O)c2ccc(Br)cc2)oc2ccccc12 | i | i | i | i | i | i
CC(=O)Nc1cc(NC(C)=O)cc(C(=O)OCC(=O)N2CC(C)OC(C)C2)c1 (centres undefined) | i | i | i | i | nt | i
CN(C)c1ccc(C(=O)c2ccc(N(C)C)c3ccccc23)cc1 | i | 139 | i | i | nt | 5.2
Cc1ccc(-n2nnc(-c3cnc4ccccc4c3)n2)cc1 | 54 | i | 194 | i | i | 4.5
CCC(=O)Nc1cccc(NC(=S)NC(=O)c2cccc(C)c2)c1 | i | i | i | i | nt | i
Clc1ccc(/C=C/c2ncc3ccccn23)cc1 | 67 | 144 | i | i | nt | 3.7
COc1cc([N+](=O)[O-])ccc1NC(=O)CCCOc1cccc(C)c1C | i | i | i | i | i | i
C/C(=N\Nc1cc(C)nc(-c2ccccc2O)n1)c1ccccc1O | nt | nt | nt | nt | i | nt
COc1cccc(NC(=O)c2csc3c2CCCC3)c1 | i | 145 | i | i | i | i
CCOC(=O)[C@H]1[C@H]2COc3cc(OC)ccc3[C@@H]2N2C(=O)c3cc(F)c(F)cc3NC(=O)[C@@]12C | nt | nt | nt | nt | i | nt
SMILES | FLuc inh counter | STAT1 activator | APP 5'UTR act | FLuc act counter | Pf gametocyte | NF-kB expr up
O=C(Nc1ccc(OC(F)F)c(Cl)c1)c1ccccn1 | i | 146 | 139 | i | i | 9.4
CC(C)(C)NC(=O)CN(C(=O)C1CSC(=O)C1)c1ccccc1F (centres undefined) | i | i | i | i | i | i
CC(C)(CNC(=O)c1cc2ccccc2o1)N1CCOCC1 | i | i | i | i | nt | i
COc1ccc(/C=N/NC(=S)Nc2ccccc2)cc1COc1ccc(Br)cc1 | nt | nt | nt | nt | i | nt
Cc1ccc(CN2CCN(CCC(C)C)C(CCO)C2)s1 (centres undefined) | i | i | i | i | i | i
COc1cccc(/C=N/Nc2cc(Cl)nc(C)n2)c1O | 54 | i | i | i | nt | i
O=C(Nc1ccc(N2CCOCC2)c(Cl)c1)c1ccc([N+](=O)[O-])o1 | i | 129 | i | i | i | i
CCOC(=O)c1cccc(NC(=O)c2cccnc2)c1 | i | i | i | i | nt | i
CCCC(=O)Nc1nc2ccc(OCC)cc2s1 | i | 150 | i | i | nt | 4.3
O=C(Cc1ccccc1)NC(=S)Nc1ccc2oc(-c3ccccc3F)nc2c1 | i | i | i | i | i | i
